Results from article PMC11897353 (Scientific Reports, 2025).
“Also recorded” adds a separate entry of the source.

Experiments:
[1] = molecular target: receptor 5-HT6; conditions: reported for the endogenous ligand; cited from earlier work
[2] = test system: LC3 and p62; test: Common autophagy pathway protein levels; assay type: cell-based, human; conditions: SH-SY5Y, 24 h, vs control; Rapamycin 100 nM
How it was run: (§1)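 Test compound was diluted in medium from a 5 mM DMSO stock and applied to SH-SY5Y cells for 24 h, after 24 h growth and a PBS wash. Controls were untreated medium and rapamycin. Cells were lysed in RIPA with protease/phosphatase inhibitors and protein measured by BCA. Equal protein was run on 6%/12% SDS-PAGE, then PVDF, 3% BSA block, primary overnight 4 °C, ECL. Densitometry; n≥3, mean ± SEM, one-way ANOVA with Tukey.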

[3] = test system: SH-SY5Y cells; test: MTT cell viability assay; assay type: cell-based, human; conditions: SH-SY5Y, 5 µM, 10 µM and 25 µM, 24 h, MTT
How it was run: (§2)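 SH-SY5Y cells were seeded at 5 × 10³ per well, grown 24 h, then given test compound at 5, 10 or 25 µM for 24 h, in triplicate. A solvent control was included, and 10% SDS added 1 h before the end served as the death control. MTT at 0.5 mg/mL ran 4 h at 37 °C, followed by overnight solubilization in 10% SDS/0.1 M HCl and A570. Results are % MTT reduction versus the negative control (100%); 3 experiments, one-way ANOVA.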

[4] = test system: 5-HT6R; test: 5-HT6R protein levels by Western blot; assay type: cell-based, human; conditions: SH-SY5Y, 24 h, densitometry vs control; Rapamycin 100 nM
How it was run: as §1

[5] = test system: SH-SY5Y cells; test: Autophagy induction by LC3 immunofluorescence; assay type: cell-based, human; conditions: for number of autophagosomes per cell / percentage of cells with autophagosomes (LC3-positive punctate pattern): SH-SY5Y, 25 µM, 24 h, vs control; for capacity to induce autophagy: neuroblastoma SH-SY5Y cell line
How it was run: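 SH-SY5Y cells were grown on coverslips at 20–40% confluence for 24 h, then given test compound at 25 µM for 24 h. Fixation used 4% paraformaldehyde plus DAPI for 20 min. Cells were permeabilized with 0.1% Triton, blocked in 3% BSA, and stained with anti-LC3A/B (1:400, overnight 4 °C) then Alexa 488 secondary. Images at 20x. Cells with LC3 puncta were counted against DAPI nuclei, and puncta per cell by 3D object counting.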

[6] = test system: mTOR pathway; test: mTOR pathway protein phosphorylation by Western blot; assay type: cell-based, human; conditions: SH-SY5Y, 24 h, vs control; Rapamycin 100 nM
How it was run: as §1

[7] = molecular target: human 5-HT6 receptors (Homo sapiens, UniProt P50406); test: biochemical; assay type: binding
[8] = MTT cell viability assay; assay type: cell-based, human; conditions: human, SH-SY5Y neuroblastoma cells
How it was run: as §2

[9] = Preliminary zebrafish larvae viability assay; conditions: in vivo, other: larvae exposed to the compound at 2–50 µM

Sequence of human 5-HT6 receptors (P50406 whole entry): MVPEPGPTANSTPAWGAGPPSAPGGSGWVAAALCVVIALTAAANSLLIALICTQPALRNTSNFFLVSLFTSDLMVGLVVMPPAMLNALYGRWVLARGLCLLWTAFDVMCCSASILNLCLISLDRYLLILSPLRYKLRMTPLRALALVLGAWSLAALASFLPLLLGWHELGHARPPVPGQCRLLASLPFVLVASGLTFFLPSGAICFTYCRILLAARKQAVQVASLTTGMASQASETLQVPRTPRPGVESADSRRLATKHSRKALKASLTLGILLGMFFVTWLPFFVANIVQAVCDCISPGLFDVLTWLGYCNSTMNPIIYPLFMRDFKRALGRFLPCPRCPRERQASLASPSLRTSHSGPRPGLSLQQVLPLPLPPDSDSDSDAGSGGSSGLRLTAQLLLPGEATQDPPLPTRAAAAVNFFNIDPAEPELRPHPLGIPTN

Row | Compound | Ki [1] [nM] | LC3-II/LC3-I ratio [2] | p62 levels [2] | total LC3-II levels [2] | cytotoxicity / cellular viability (in words) [3] | expression levels of 5-HT6R [4] | number of autophagosomes per cell [5] | percentage of cells with autophagosomes (LC3-positive punctate pattern) [5] | capacity to induce autophagy [5] | phosphorylated levels of BECN1 (Ser30) [6] | phosphorylated levels of ULK1 (Ser757) [6] | phosphorylated levels of mTOR (Ser2448) [6] | IC50 [7] [nM] | Ki [7] [nM] | viability at 24 h, 25 µM [8] [%] | viability at 48 h [9] [%]
2 | COc1ccccc1N1CCN(CC(O)c2nn(S(=O)(=O)c3cccc4ccccc34)c3ccccc23)CC1 (stereo not shown) [PUC-55, 2-(4-(2-methoxyphenyl)piperazin-1-yl)-1-(1-(naphthalen-1-ylsulfonyl)-1H-indazol-3-yl)ethan-1-ol] |  | significant increase | significantly decreased | significantly increased | high cellular viability; also recorded: do not induce cytotoxicity; also recorded: do not cause toxicity | increases significantly; also recorded: significantly increased | significant increase | significantly higher percentage | potent autophagy-inducing activity | significantly increased | significantly decreases | significantly decreases | 39 | 37.5 |  | 
3 | CO[C@H]1C[C@@H]2CC[C@@H](C)[C@@](O)(O2)C(=O)C(=O)N2CCCC[C@H]2C(=O)O[C@H]([C@H](C)C[C@@H]2CC[C@@H](O)[C@H](OC)C2)CC(=O)[C@H](C)/C=C(\C)[C@@H](O)[C@@H](OC)C(=O)[C@H](C)C[C@H](C)/C=C/C=C/C=C/1C [Rapamycin, reference compound] |  | significant increase | significantly decreased | significantly increased |  | did not modify the expression levels; also recorded: did not produce significant changes |  |  |  | significantly increased | significantly decreases | significantly decreases |  |  |  | 
4 | COc1ccccc1N1CCN(CC(O)c2cn(S(=O)(=O)c3cccc4ccccc34)c3ccccc23)CC1 (stereo not shown) [PUC-10, 2-(4-(2-methoxyphenyl)piperazin-1-yl)-1-(1-(naphthalen-1-ylsulfonyl)-1 H-indol-3-yl)ethan-1-ol] |  | significant increase | significantly decreased | significantly increased | do not induce cytotoxicity; also recorded: do not cause toxicity | increases significantly; also recorded: significantly increased | significant increase | significantly higher percentage | high capacity to induce autophagy | significantly increased | significantly decreases | significantly decreases |  |  | > 90 | ~85
